Results on ten molecules are retold here after PMC3205922 (Biochemistry, 2011).

Where two headings read alike, the source gives them in different places. Non-standard residues stand in square brackets, D forms with d. No end group written: not given here. pT = C[C@@H](OP(=O)(O)O)[C@H](N)C(=O)O

Test [1] has as its target T1, LRRK2 mutant t-G2019S (aa 970–2527) (Homo sapiens, UniProt Q5S007, G2019S). The format is biochemical. The conditions noted are these: for KA (ATP): t-G2019S.
The test system of test [2] is mutant t-G2019S (GTPase activity). Nature of the test: Radiometric TLC assay of LRRK2-catalyzed GTP hydrolysis. Type of test: biochemical, human. The procedure, abridged:
(§1)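 Baculovirus-expressed truncated LRRK2 (aa 970–2527), wild-type or G2019S. Run in triplicate, 20 min at room temperature, quenched with 20 mM EDTA. GDP resolved by PEI-cellulose TLC (0.5 M KH2PO4, pH 3.4) and scintillation-counted. Initial velocities versus [GTP] fitted to Michaelis-Menten.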

In the next test the test system is truncated LRRK2 proteins. Briefly: Effect of GTP or GDP on kinase activity. Particulars: in vitro. Type of test: biochemical, human.
In test [3] the test system is t-wt LRRK2 (GTPase activity). Briefly: Radiometric TLC assay of LRRK2-catalyzed GTP hydrolysis. The format is biochemical, human. Particulars: pH 7.4, room temperature, Michaelis-Menten fit. The procedure, abridged:
as §1

Test [4] addresses T2, truncated wild-type LRRK2 (aa 970–2527) (Homo sapiens, UniProt Q5S007). Type of test: biochemical. Particulars: for KA (ATP): t-WT.
The target of another test is t-wt LRRK2 (Homo sapiens, UniProt Q5S007). The format is biochemical. Particulars: t-wt LRRK2 treated with NEM.
Sequence of t-wt LRRK2 (Q5S007 970-2527): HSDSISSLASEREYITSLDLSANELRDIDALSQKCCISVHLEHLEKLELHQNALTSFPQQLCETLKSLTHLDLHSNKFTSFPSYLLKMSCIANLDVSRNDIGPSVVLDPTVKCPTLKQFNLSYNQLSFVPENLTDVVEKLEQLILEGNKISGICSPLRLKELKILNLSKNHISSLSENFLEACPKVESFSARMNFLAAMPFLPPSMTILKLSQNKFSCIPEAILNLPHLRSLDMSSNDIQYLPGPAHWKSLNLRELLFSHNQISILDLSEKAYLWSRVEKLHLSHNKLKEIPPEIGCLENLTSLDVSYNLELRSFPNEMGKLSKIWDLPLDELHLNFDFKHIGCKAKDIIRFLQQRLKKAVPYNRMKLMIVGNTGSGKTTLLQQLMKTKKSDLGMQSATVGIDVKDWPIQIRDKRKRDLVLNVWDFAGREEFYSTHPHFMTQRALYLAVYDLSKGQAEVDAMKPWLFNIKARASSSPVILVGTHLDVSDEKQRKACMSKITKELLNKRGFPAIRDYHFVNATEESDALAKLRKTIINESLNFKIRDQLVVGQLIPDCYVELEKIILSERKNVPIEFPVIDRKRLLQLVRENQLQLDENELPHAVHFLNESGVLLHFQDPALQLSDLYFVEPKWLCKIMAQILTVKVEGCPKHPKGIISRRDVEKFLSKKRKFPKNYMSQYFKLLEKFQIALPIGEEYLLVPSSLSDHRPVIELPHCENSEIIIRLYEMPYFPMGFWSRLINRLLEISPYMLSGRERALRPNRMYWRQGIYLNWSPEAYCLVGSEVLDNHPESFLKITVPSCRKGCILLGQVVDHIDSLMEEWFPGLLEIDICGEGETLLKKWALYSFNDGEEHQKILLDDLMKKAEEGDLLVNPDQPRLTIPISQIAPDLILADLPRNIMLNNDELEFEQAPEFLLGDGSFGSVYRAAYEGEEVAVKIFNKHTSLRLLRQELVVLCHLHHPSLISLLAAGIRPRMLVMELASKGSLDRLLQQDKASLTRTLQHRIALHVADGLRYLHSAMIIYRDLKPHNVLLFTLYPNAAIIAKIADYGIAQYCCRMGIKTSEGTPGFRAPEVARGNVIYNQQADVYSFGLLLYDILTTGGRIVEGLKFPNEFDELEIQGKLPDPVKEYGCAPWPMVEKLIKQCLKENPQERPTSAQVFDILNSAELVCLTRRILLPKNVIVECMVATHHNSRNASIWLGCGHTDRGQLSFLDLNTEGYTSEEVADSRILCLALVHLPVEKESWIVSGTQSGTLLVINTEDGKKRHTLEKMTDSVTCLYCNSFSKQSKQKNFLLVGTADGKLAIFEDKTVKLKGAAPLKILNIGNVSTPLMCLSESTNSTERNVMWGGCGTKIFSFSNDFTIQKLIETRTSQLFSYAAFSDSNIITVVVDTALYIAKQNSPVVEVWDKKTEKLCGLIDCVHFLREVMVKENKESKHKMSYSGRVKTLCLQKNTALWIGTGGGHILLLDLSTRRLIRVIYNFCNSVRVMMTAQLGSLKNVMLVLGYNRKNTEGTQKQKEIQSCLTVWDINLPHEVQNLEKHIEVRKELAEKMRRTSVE
Test [5] concerns the target Truncated LRRK2 mutant G2019S (aa 970–2527) (human) (UniProt Q5S007). Nature of the test: enzyme inhibition kinetics.
For test [6], the target named is T2, truncated wild-type LRRK2 (aa 970–2527). Briefly: TR-FRET assay of PLK-peptide phosphorylation. Type of test: biochemical. The procedure, abridged:
(§2)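 Baculovirus-expressed truncated LRRK2 (aa 970–2527). ATP varied at several fixed PLK-peptide levels. Started with 4 nM enzyme; duplicate wells, RT, 4 h. Stopped with 10 mM EDTA; 2 nM Eu-anti-phospho-PLK added for 2 h; TR-FRET read. Initial velocities fitted by nonlinear least squares to two-substrate rate equations.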

Test [7] concerns the target T1, LRRK2 mutant t-G2019S (aa 970–2527). Nature of the test: TR-FRET assay of PLK-peptide phosphorylation, initial velocity and inhibition. Type of test: biochemical. The procedure, abridged: as §2
(In general: In TR-FRET formats the signal depends on donor and acceptor labels being close together.)

The target of test [8] is Truncated wild-type LRRK2 (aa 970–2527) (human, UniProt Q5S007 970-2527). Briefly: enzyme inhibition kinetics.
Sequence of Truncated wild-type LRRK2 (aa 970–2527) (Q5S007 970-2527): as above

Sequence of Truncated LRRK2 mutant G2019S (aa 970–2527) (human) (Q5S007 970-2527 G2019S): as the sequence (Q5S007 970-2527) above, with G1050S counted along it
T1 sequence (Q5S007 970-2527 G2019S): as the sequence (Q5S007 970-2527) above, with G1050S counted along it
T2 sequence (Q5S007 970-2527): as the sequence (Q5S007 970-2527) above

In the case of `Nc1ncnc2c1ncn2[C@@H]1O[C@H](COP(=O)(O)OP(=O)(O)O)[C@@H](O)[C@H]1O` [ADP], the inhibition mechanism entry in [1] (LRRKtide phosphorylation, variable substrate LRRKtide) is given as “noncompetitive”.
As to `Nc1nc2c(ncn2[C@@H]2O[C@H](COP(=O)(O)OP(=O)(O)OP(=O)(O)O)[C@@H](O)[C@H]2O)c(=O)[nH]1` [GTP], in test [2] (t-G2019S versus t-wt), the “decrease of GTPase activity by the mutation” value is on record as 20%. For the same molecule, the KGTP in test [2] (t-G2019S, pH 7.4, room temperature, Michaelis-Menten fit) came to 0.4 ± 0.1 mM; in [3], 0.7 ± 0.1 mM. For the same molecule, the “kcat (GTP hydrolysis)” value in test [2] (t-G2019S, pH 7.4, room temperature, Michaelis-Menten fit, triplicate) came out at 0.03 ± 0.002 s⁻¹; in [3] (triplicate), 0.04 ± 0.004 s⁻¹. For the same molecule, the “effect on kinase activity” value in the test with truncated LRRK2 proteins was “unable to detect any effect”.
In the case of RLGRDKYKTLRQIRQ [LRRKtide], the Kb came out at 87 ± 11 µM in [4] and 79 ± 11 µM in [1].
For the molecule `CCN1C(=O)C=CC1=O` [NEM, N-ethylmaleimide], the “inhibition of LRRK2, dose-response” value against t-wt LRRK2 is reported as “complete inhibition at high NEM concentration”.
In test [5], LRRKtide^A (peptide) showed a Ki,e (variable substrate ATP, noncompetitive; LRRKtide^S phosphorylation) of 800 µM; a Ki,e (variable substrate ATP, noncompetitive; PLK-peptide phosphorylation) of 800 µM; a Ki,ea (variable substrate ATP, noncompetitive; LRRKtide^S phosphorylation) of 500 µM; a Ki,ea (variable substrate ATP, noncompetitive; PLK-peptide phosphorylation) of 500 µM. Further, in test [5], the Ki,ea (variable substrate LRRKtide^S, competitive) worked out at 500 µM and the Ki,ea (variable substrate PLK-peptide, competitive) worked out at 500 µM.
On to `Nc1ncnc2c1ncn2[C@@H]1O[C@H](COP(=O)(O)OP(=O)(O)OP(=O)(O)O)[C@@H](O)[C@H]1O` [ATP], for which the “KA (ATP)” value in [6] (t-WT, phosphoryl acceptor PLK-peptide) is recorded as 7.1 ± 0.7 µM; in test [4] (phosphoryl acceptor LRRKtide), 69 ± 6.6 µM; in test [4] (phosphoryl acceptor LRRKtide^S) it was 77 ± 19 µM; in test [1] (phosphoryl acceptor LRRKtide), 101 ± 16 µM; in test [1] (phosphoryl acceptor LRRKtide^S), 161 ± 38 µM; in test [7] (phosphoryl acceptor PLK-peptide), 10 ± 3.9 µM.
For RRRSLLE [PLK-peptide], the “tighter binding relative to LRRKtide” value in test [6] (from differences in Km values) is above 200 fold. The α in test [6] (t-WT, TR-FRET, interaction factor (eq 3)) was found to be 0.5 ± 0.1; in [7] (TR-FRET, interaction factor (eq 3)) it was 0.6 ± 0.3.
For the molecule `Nc1nc2c(ncn2[C@@H]2O[C@H](COP(=O)(O)OP(=O)(O)O)[C@@H](O)[C@H]2O)c(=O)[nH]1` [GDP], in the test with truncated LRRK2 proteins, the “effect on kinase activity” value is “unable to detect any effect”.
Turning to “RRRSLLE (Only the motif RRRSLLE is printed; The Ser is the phosphoaccept) [PLK-peptide]”, the Kb in test [6] (read-out: KB (phosphoryl acceptor), t-WT, TR-FRET, averaged from two independent experiments) stood at 0.43 ± 0.05 µM; in test [7] (read-out: KB (phosphoryl acceptor), TR-FRET, averaged from two independent experiments) it was 0.5 ± 0.2 µM.
For RLGRDKYK[pT]LRQIRQ (not fully specified; printed as RLGRDKYK(PO4)TLRQIRQ) [PO4-LRRKtide], the binding result in test [8] is “binds”.
